# Only some compounds are listed: those with a hit (about 1.9% of all), similar ones and a draw of the others.
# PLCg1 inh – PLC-gamma1 enzyme inhibitors, primary screen, biochemical, fluorescence, purified enzyme. AID 720700, 2013. fluorogenic substrate. inhibition, % at 12.2 µM. 370,000 compounds, 0.84% hits; in the data active = inhibition above about 9.5%
# PLCb3 inh – human PLC-beta3 inhibitors, primary screen, biochemical, fluorescence | Purified PLC-beta3, fluorogenic substrate | inhibition, % at 12.2 µM | 370,000 compounds, 0.18% hits | AID 720704, 2013; in the data active = inhibition above about 11%;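 also: 0% = median of compound wells on plate and 100% = full blocker control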
# Tb MetRS inh – T. brucei MetRS inhibitors, primary screen, biochemical, luminescence; 360,000 compounds, 0.4% hits; inhibition, % at 11.9 µM; purified T. brucei MetRS, ATP depletion, Kinase-Glo luminescence; methionyl-tRNA synthetase (Trypanosoma brucei brucei); AID 624268, 2012;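 active = inhibition above a per-plate cutoff of the control wells' mean inhibition plus 3 SD, cut at about 5.5% in these data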;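 also: 0% = DMSO wells median and 100% = median of wells with control inhibitor compound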
#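 Test system – parasite MetRS enzyme · Reagent – substrates ATP, L-methionine and bulk Escherichia coli tRNA · Doses – 11.9 µM compound single dose, 0.9% DMSO · Times – 15 min enzyme-compound preincubation, 2 h reaction, 10 min detection, 25 °C · Signal – Kinase-Glo luminescence, ATP depletion format · Controls – DMSO-only wells as low control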
# sPLA2-III inh – human group III sPLA2 inhibitors, primary screen, biochemical, QFRET, BODIPY PC-A2 liposome substrate | inhibition, % at 12.2 µM | Group 3 secretory phospholipase A2 (Homo sapiens), Q9NZ20 | 370,000 compounds, 0.56% hits | QFRET BODIPY PC-A2 liposome hydrolysis, fluorescence;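 active = inhibition above mean plus 3 SD of compounds lying within the high and low control bounds, cut at about 19% in these data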;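 also: 0% = median of test compound wells and 100% = no enzyme DMSO wells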
# hGIII sPLA2 conf – human group III sPLA2 inhibitors, confirmation, biochemical, QFRET, triplicate. shares compounds with sPLA2-III inh. recombinant hGIII-sPLA2, BODIPY PC-A2 QFRET fluorescence. inhibition, % at 12.2 µM. 2,000 compounds, 34% hits;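 active = mean inhibition across triplicates above the hit cutoff set in the earlier primary screen, cut at about 19% in these data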;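 also: 0% = enzyme with DMSO and 100% = DMSO wells lacking enzyme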
# 535nm interf – 535nm fluorescence optical interference, confirmation, artefact control for HGIII-sPLA2 inhibitor project, biochemical, QFRET; shares compounds with sPLA2-III inh; AID 743282, 2014; 2,000 compounds, 8.5% hits; BODIPY FL product fluorescence interference; inhibition, % at 12.2 µM;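 active = average inhibition above the solvent-only control mean plus 3 SD, cut at about 6% in these data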;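 also: 0% = DMSO with substrate plus product and 100% = DMSO with substrate alone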
# BODIPY interf DR – 535nm fluorescence optical interference, dose response, artefact control for HGIII-sPLA2 inhibitor project, biochemical, QFRET. shares compounds with sPLA2-III inh. BODIPY FL product fluorescence interference, cell-free. IC50, µM. 240 tested, under 10 active. AID 743455, 2014;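 active = IC50 at or below 10 µM; inactive = IC50 above 10 µM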
# Active calls of the source: *; / = no result given.
SMILES,PLCg1 inh,PLCb3 inh,Tb MetRS inh,sPLA2-III inh,hGIII sPLA2 conf,535nm interf,others
CC(C)c1nc2c(s1)CCc1onc(-c3ccc(Cl)cc3)c1-2,-2,1,-1,1,/,/,
CC12CCC3c4ccc(OCCCO)c([N+](=O)[O-])c4CCC3C1CCC2=O (stereo not given),0,-3,/,-4,/,/,
COc1ccc(Cl)cc1NS(=O)(=O)c1c(C)[nH]c(C)c1C(=O)N1CCCCC1,3,-7,1,-1,/,/,
Cc1ccc(/C=N/n2c(-c3cccnc3)n[nH]c2=S)s1,3,-2,0,28*,19*,-4,
Cc1ccccc1-n1c(=S)[nH]c2nc3c(cc2c1=O)COC(C)(C)C3,-1,-8,-1,20*,4,-4,
O=C(N/N=C/c1ccc2c(c1)OCO2)c1ccc(Br)o1,-54,-78,0,19*,1,-6,
C#CCNC(=O)C[C@@H]1C(=O)N(CC=C)/C2=C/CCCCC[C@]21C(=O)OCC,2,3,/,-2,/,/,
CC(C)N=C1NN=C(c2cccs2)C(CC(=O)O)S1 (stereo not given),-5,-21,-1,20*,1,-5,
CN1/C(=C\C(=O)Nc2ccc(F)cc2)C(C)(C)c2ccccc21,-2,0,1,31*,28*,3,BODIPY interf DR=>122
COc1ccccc1N1CCN(c2ccc([N+](=O)[O-])cc2Cl)CC1,-1,4,2,20*,12,-9,
COc1cc(OC)cc(-c2c(-c3cccs3)c3cc(-c4ccc5[nH]ccc5c4)ccc3n2C)c1,-226,-336,0,20*,37*,8.7*,
COc1ccc(N2CCN(CCCNC(=O)CCOC(C)(C)C)CC2)cc1,3,0,/,-4,/,/,
COc1ccc(NC(=O)C(Cl)=C(Cl)Cl)cn1,0,3,0,1,/,/,
CCCCCOc1ccc(CSC(=N)N)cc1[N+](=O)[O-],5,3,-1,45*,30*,-18,BODIPY interf DR=>122
CC(C)(C)N(Cc1cn(Cc2ccccc2)nn1)S(=O)(=O)c1ccc(N2CCCC2)cc1Br,-8,-20,/,6,/,/,
COC(=O)c1cc(-c2ccc(OC)cc2)n[nH]1,-2,-2,-1,-4,/,/,
CCOc1ccc(-c2cc(C(=O)OC)c3n(c2=O)CCC3)cc1,-50,-63,/,-3,/,/,
CCCCN1CC(=O)N2[C@H](C[C@@]3(C)c4ccccc4N(S(=O)(=O)c4ccccc4)[C@@H]23)C1=O,-3,2,/,1,/,/,
O=C(NCCSCc1ccco1)Nc1cccc(Cl)c1,1,3,1,-20,/,/,
O=C(c1cc(Cl)cc(Cl)c1)N1CCC(Oc2cccnc2)CC1,0,0,/,-6,/,/,
CN=c1scc(-c2ccccc2F)n1/N=C/c1ccc(O)c(O)c1O,-9,-22,-1,19,/,/,
CCc1ccccc1Nc1ncnc2ccccc12,1,-8,0,2,/,/,
COC(=O)c1cnn(-c2ccc(Cl)cc2)c1/C=N/NC(N)=S,0,-6,0,25*,7,-4,
O=C(CSc1nc2ccccc2c(=O)n1-c1ccc(SC(F)F)cc1)Nc1ccc(N2CCOCC2)cc1,-1,2,-1,21*,5,-8,
C=CCn1c(-c2ccco2)n[nH]c1=S,-3,-3,0,21*,8,-4,
CCOC(=O)CC[C@@H]1CC[C@]2(CCCN(S(=O)(=O)C3CCCCC3)C2)O1,3,3,/,2,/,/,
Cc1cc(C)c(S(=O)(=O)N2C[C@H]3CON(C)[C@H]3C[C@H]2c2ccc(-n3ccnc3)cc2)c(C)c1,-2,1,/,-3,/,/,

# Screening results: PubChem, The Scripps Research Institute Molecular Screening Center
